Experimental data from PMC2843764 (Bioorganic & medicinal chemistry letters, 2010).

What was measured:
purified RBBP9 = purified RBBP9 (Homo sapiens, UniProt O75884); assay: gel-based competitive ABPP with purified RBBP9; type: biochemical; conditions: for RBBP9 inhibitory activity (in words): purified RBBP9, 20 µM
RBBP9 [1] = target: T1, RBBP9 (Homo sapiens, UniProt O75884); assay: fluopol-ABPP screen for RBBP9 inhibition; type: biochemical; conditions: read-out: percent inhibition of RBBP9 in fluopol-ABPP confirmation screen
[2] = system: serine hydrolases of the HEK 293T soluble proteome; assay: competitive ABPP with FP-Rh in RBBP9-transfected HEK 293T soluble proteome; type: biochemical; conditions: FP-Rh probe, 20 and 200 µM
In short: (§1)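 Gel-based competitive ABPP. Two proteomes were used: the soluble fraction of RBBP9-transfected HEK 293T cells, and mouse brain membrane fraction doped with recombinant RBBP9. Each was preincubated 30 minutes with test compound (HEK: 20 and 200 µM; brain: a concentration series or 200 µM), then given FP-Rh (1 µM). Reactions were quenched after 10 minutes, run on SDS-PAGE and quantified by in-gel fluorescence scanning.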

[3] = target: T2, glutathione transferase omega 1 (GSTO1) (Homo sapiens, UniProt P78417); assay: PS-Rh labeling of GSTO1 in MDA-MB-231 proteome; type: biochemical; conditions: compounds 20 µM, PS-Rh 5 µM, 1 hour
T2 sequence (P78417 1-241): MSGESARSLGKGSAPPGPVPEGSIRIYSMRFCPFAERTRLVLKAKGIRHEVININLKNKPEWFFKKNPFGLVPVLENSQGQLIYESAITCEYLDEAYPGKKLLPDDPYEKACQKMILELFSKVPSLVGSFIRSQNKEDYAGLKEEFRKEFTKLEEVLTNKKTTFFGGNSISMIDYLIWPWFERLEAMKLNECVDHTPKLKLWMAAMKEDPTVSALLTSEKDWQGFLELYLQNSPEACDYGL
In short: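 Gel-based competitive ABPP for thiol cross-reactivity. MDA-MB-231 proteome was treated with test compound (20 µM) and then labelled with the cysteine-reactive phenylsulfonate-rhodamine probe (5 µM, 1 hour). Labelled proteins were resolved on gel and read by fluorescence.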

RBBP9 [4] = target: T1, RBBP9; assay: reversibility of RBBP9 inhibition by gel filtration, FP-Rh labeling; type: biochemical; conditions: inhibitor 100 µM
In short: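 One half was reacted directly with FP-Rh. The other half was gel-filtered, then reacted with FP-Rh. Probe labelling was compared between the two halves.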

[5] = system: serine hydrolases of the mouse brain membrane proteome; type: biochemical; conditions: mouse brain membrane proteome doped with RBBP9, FP-Rh probe, up to 200 µM
In short: as §1

RBBP9 [6] = target: T1, RBBP9; assay: LC-MS/MS identification of site of covalent labeling on RBBP9; conditions: trypsin digest, +138.00 Da modification
α2-adrenergic receptors = conditions: cited from earlier work
translation (ribosome) = conditions: in vitro ref 15; cited from earlier work
RBBP9 [7] = target: T1, RBBP9; conditions: ~20,000 compound fluopol-ABPP screen ref 5; cited from earlier work

T1 sequence (O75884 whole entry): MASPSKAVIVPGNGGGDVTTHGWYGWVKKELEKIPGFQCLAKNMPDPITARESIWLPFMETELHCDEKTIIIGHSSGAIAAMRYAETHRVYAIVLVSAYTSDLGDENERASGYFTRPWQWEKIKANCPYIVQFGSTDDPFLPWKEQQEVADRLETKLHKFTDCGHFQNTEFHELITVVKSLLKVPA
Sequence of purified RBBP9 (O75884 whole entry): as above

**Q.** With `C/C(=N\OC(=O)c1ccc(-c2ccccc2)cc1)c1nccs1` [Compound 13] as the compound, how does the “RBBP9 inhibitory activity (in words)” value (purified RBBP9) read?
**A.** completely ablating all inhibitory activity

**Q.** Which inhibition at 7.94 µM (RBBP9 [1]) does the source give for `CC1=CC(=NOC(=O)/C=C/c2ccccc2)C=C(C)C1=O` [Compound 4] here?
**A.** ~80%

**Q.** What about the “selectivity for RBBP9 over other hydrolases” value (“selectivity for RBBP9” for short) [2] of the same compound?
**A.** less selective for RBBP9

**Q.** What about the “inhibition of PS-Rh labeling of GSTO1” value [3] of the same compound?
**A.** potently inhibited

**Q.** Which results are given for `C/C(=N\OC(=O)c1ccc(Cl)cc1)c1nccs1` [Compound 2]?
**A.** reversibility of blockade of FP-rhodamine RBBP9 labeling (RBBP9 [4]): not reversed by gel filtration; selectivity for RBBP9 over other hydrolases [5]: highly selective for RBBP9; site of covalent adduct on RBBP9 (RBBP9 [6]): adduct only on the active site serine nucleophile (Ser75)

**Q.** For `COc1ccc(C(=O)ON=C2C(C)=CC(=O)C=C2C)cc1` [Compound 23], which “RBBP9 inhibitory activity (in words)” value (purified RBBP9) is on record?
**A.** loss of RBBP9 inhibitory activity, an effect exacerbated

**Q.** Which “selectivity for RBBP9” value [5] does the source give for `COc1ccc(C(=O)O/N=C(\C)c2nccs2)cc1` [Compound 3] here?
**A.** highly selective for RBBP9

**Q.** With `COc1ccc(C(=O)ON=C2C=C(C)C(=O)C(C)=C2)cc1` [Compound 21] as the compound, how does the “selectivity for RBBP9” value [5] read?
**A.** good selectivity for RBBP9

**Q.** What about the “inhibition of PS-Rh labeling of GSTO1” value [3] of the same compound?
**A.** no longer inhibited GSTO1

**Q.** For `CC[C@H]1CN2CCc3cc(OC)c(OC)cc3[C@@H]2C[C@@H]1C[C@H]1NCCc2cc(OC)c(OC)cc21` [1 (emetine), emetine], which “reversibility of blockade of FP-rhodamine RBBP9 labeling” value (RBBP9 [4]) is on record?
**A.** reversible inhibitor

**Q.** And the “antagonism of α2-adrenergic receptors” value (α2-adrenergic receptors)?
**A.** antagonize of α2-adrenergic receptors

**Q.** What about the inhibition of translation (translation (ribosome)) of the same compound?
**A.** inhibit translation in vitro

**Q.** And the “mode of RBBP9 inhibition” value (RBBP9 [7])?
**A.** reversible inhibitor of RBBP9

**Q.** With `C/C(=N\OC(=O)N1CCCCC1)c1nccs1` [Compound 20] as the compound, how does the “RBBP9 inhibitory activity (in words)” value (purified RBBP9) read?
**A.** no inhibition of RBBP9

**Q.** With `C/C(=N\OC(=O)c1ccc([N+](=O)[O-])cc1)c1nccs1` [Compound 12] as the compound, how does the “RBBP9 inhibitory activity (in words)” value (purified RBBP9) read?
**A.** loss of RBBP9 inhibitory activity

**Q.** For `C/C(=N\OC(=O)/C=C/c1ccccc1)c1nccs1` [Compound 24], which “RBBP9 inhibitory activity (in words)” value (purified RBBP9) is on record?
**A.** significantly reduced activity against RBBP9

**Q.** For `COc1ccc(C(=O)O/N=C2/C=C(C)C(=O)C=C2C)cc1` [Compound 22], which “RBBP9 inhibitory activity (in words)” value (purified RBBP9) is on record?
**A.** loss of RBBP9 inhibitory activity

**Q.** With `CC(=O)O/N=C(\C)c1nccs1` [Compound 19] as the compound, how does the “RBBP9 inhibitory activity (in words)” value (purified RBBP9) read?
**A.** no detectable inhibitory activity

**Q.** For `C/C(=N\OC(=O)C1CCCCC1)c1nccs1` [Compound 18], which “fold lower IC50 than hit compound 2” value (purified RBBP9; recombinant RBBP9) is on record?
**A.** 3 fold

**Q.** And the “selectivity for RBBP9” value [5]?
**A.** did not inhibit any other hydrolases

**Q.** And the “selectivity for RBBP9” value [2]?
**A.** selective for RBBP9
